This is an account of results in ChEMBL document CHEMBL1127620, “Synthesis and antibacterial activity of thiazolopyrazine-incorporated tetracyclic quinolone antibacterials” (1994).

Values after ≈ are worked out from the molar mass of the structure shown.

What all share (assay type): functional
One experiment deals with Klebsiella pneumoniae. Briefly: In vitro minimum inhibitory concentration against gram-negative Kp, Klebsiella pneumoniae B54. Summed up: (§1)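 Two-fold agar dilution on Sensitivity Disk Agar-N (Japan Society of Chemotherapy method). Overnight broth cultures diluted in buffered saline with 0.01% gelatin to about 10⁶ CFU/mL. One loopful (5 μL/spot) inoculated onto plates containing graded agent concentrations. Incubation 37 °C, 18 h. MIC = lowest concentration inhibiting visible growth.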

The species named for experiment [1] is Mus musculus. Briefly: Compound was tested for oral efficacy on systemic infections caused by Escherichia coli KC-14 in mice. The method, boiled down: (§2)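 Male ddY mice (25 g) infected intraperitoneally with 0.5 mL overnight brain heart infusion culture diluted in 5% gastric mucin, about 35 to 500 times the LD50. Compound given orally 1 h post-infection, as 1% aqueous gum arabic suspension or distilled water solution. Four dose groups of five mice. Survival followed daily for 7 days; ED50 by Weil method.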

Experiment [2] is filed under the species Mus musculus. Briefly: Compound was tested for oral efficacy on systemic infections caused by Staphylococcus aureus IID803 in mice. Summed up: as §2
Experiment [3] deals with Staphylococcus aureus. Briefly: In vitro minimum inhibitory concentration against gram-positive Sa (I), Staphylococcus aureus IID803. Summed up: as §1
Experiment [4] has as its system Staphylococcus epidermidis. Briefly: In vitro minimum inhibitory concentration against gram-positive Se, Staphylococcus epidermidis IAM 1296. The method, boiled down:
as §1

The test system of experiment [5] is Staphylococcus aureus. Briefly: In vitro minimum inhibitory concentration against gram-positive Sa (F), Staphylococcus aureus FDA 209P JC-1. The method, boiled down:
as §1

For experiment [6], the species on record is Mus musculus. Briefly: Compound was tested for oral efficacy on systemic infections caused by Escherichia coli KC-14 in mice. Summed up: as §2
The species named for experiment [7] is Mus musculus. Briefly: Compound was tested for oral efficacy on systemic infections caused by Staphylococcus aureus IID803 in mice. The method, boiled down:
as §2

The test system of experiment [8] is Escherichia coli. Briefly: Compound was tested for in vitro antibacterial activity (minimum inhibition concentration) against gram-negative Ec(K), Escherichia coli KC-14. The method, boiled down: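 Two-fold agar dilution on Sensitivity Disk Agar-N (Japan Society of Chemotherapy method). Overnight broth cultures diluted in buffered saline with 0.01% gelatin to about 10⁶ CFU/mL; one loopful (5 μL/spot) inoculated onto plates with graded agent concentrations. Incubation 37 °C, 18 h; MIC = lowest concentration inhibiting visible growth.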

Experiment [9] has as its system Escherichia coli. Briefly: Compound was tested for in vitro antibacterial activity (minimum inhibition concentration) against gram-negative Ec(K), Escherichia coli KC-14. The method, boiled down:
as §1

In turn, `CN1Cc2csc3c(C(=O)O)c(=O)c4cc(F)c(N5CCNCC5)c1c4n23` had a minimal inhibitory concentration (MIC) in the experiment with Klebsiella pneumoniae of 0.025 µg/mL (≈ 0.0644 µM). Also, the ED50 in the experiment listed under Mus musculus [1] is above 2 mg/kg.

`CN1Cc2csc3c(C(=O)O)c(=O)c4cc(F)c(N5CCC(N)C5)c1c4n23` (centres undefined): in the experiment on Klebsiella pneumoniae, the minimal inhibitory concentration (MIC) turned out to be 0.025 µg/mL (≈ 0.0644 µM). The same compound had an ED50 in the experiment filed under Mus musculus [1] above 2 mg/kg.

`CN1Cc2csc3c(C(=O)O)c(=O)c4cc(F)c(N5CCSCC5)c1c4n23` showed a median effective dose (ED50) in the experiment listed under Mus musculus [2] above 12 mg/kg. Besides, the minimal inhibitory concentration (MIC) against Staphylococcus aureus [3] is 0.0125 µg/mL (≈ 0.0308 µM); in experiment [4], 0.025 µg/mL (≈ 0.0617 µM); in the experiment with Staphylococcus aureus [5] it was 0.025 µg/mL (≈ 0.0617 µM).

For the compound `CN1Cc2csc3c(C(=O)O)c(=O)c4cc(F)c(N5CCCC5)c1c4n23`, in the experiment listed under Mus musculus [6], the ED50 is above 2 mg/kg.

In the experiment listed under Mus musculus [2], `CNCC1CCN(c2c(F)cc3c(=O)c(C(=O)O)c4scc5n4c3c2N(C)C5)C1` (centres undefined) displayed an ED50 above 12 mg/kg. The minimum inhibitory concentration (MIC) with Klebsiella pneumoniae turned out to be 0.025 µg/mL (≈ 0.06 µM).

Take `CC1CN(c2c(F)cc3c(=O)c(C(=O)O)c4scc5n4c3c2N(C)C5)CCN1C` (centres undefined): the figures for the 50% effective dose (ED50) in the experiment filed under Mus musculus [7] and in the experiment filed under Mus musculus [1] were 3 mg/kg and 2 mg/kg, respectively.

`CCC1CN(c2c(F)cc3c(=O)c(C(=O)O)c4scc5n4c3c2N(C)C5)CCN1C` (centres undefined): the MIC against Staphylococcus aureus [3] and against Staphylococcus aureus [5] was 0.05 µg/mL (≈ 0.116 µM) each time.

Turning to `C[C@@H]1CN(c2c(F)cc3c(=O)c(C(=O)O)c4scc5n4c3c2N(C)C5)C[C@H](C)N1C`, the ED50 in the experiment filed under Mus musculus [7] and in the experiment listed under Mus musculus [1] was 2 mg/kg each time. Also, inhibition of growth with Staphylococcus aureus [5] (MIC) required 0.025 µg/mL (≈ 0.0581 µM).

Take `C[C@@H]1CN(c2c(F)cc3c(=O)c(C(=O)O)c4scc5n4c3c2N(C)C5)C[C@H](C)N1`: the minimum inhibitory concentration (MIC) in the experiment on Staphylococcus aureus [3], against Escherichia coli [8] and against Staphylococcus aureus [5] was 0.05 µg/mL (≈ 0.12 µM) in each case. The compound also showed a 50% effective dose (ED50) in the experiment listed under Mus musculus [1] above 2 mg/kg.

As to `CN1Cc2csc3c(C(=O)O)c(=O)c4cc(F)c(N5CCC(O)C5)c1c4n23` (centres undefined), the ED50 in the experiment listed under Mus musculus [2] is above 12 mg/kg.

`CCN1CCN(c2c(F)cc3c(=O)c(C(=O)O)c4scc5n4c3c2N(C)C5)CC1`: the ED50 in the experiment listed under Mus musculus [2] came to 3 mg/kg; in the experiment listed under Mus musculus [6] it was 1 mg/kg. In addition, the MIC against Staphylococcus aureus [3], against Klebsiella pneumoniae and against Escherichia coli [8] was 0.05 µg/mL (≈ 0.12 µM) each time.

Turning to `CCN1[C@H](C)CN(c2c(F)cc3c(=O)c(C(=O)O)c4scc5n4c3c2N(C)C5)C[C@@H]1C.Cl`, the MIC with Staphylococcus aureus [3] and with Staphylococcus aureus [5] was 0.05 µg/mL in each case.

Take `CCC1CN(c2c(F)cc3c(=O)c(C(=O)O)c4scc5n4c3c2N(C)C5)CCN1.Cl` (centres undefined): the minimal inhibitory concentration (MIC) in the experiment with Staphylococcus aureus [3] and against Staphylococcus aureus [5] was 0.05 µg/mL throughout.

Compound `CCNCC1CCN(c2c(F)cc3c(=O)c(C(=O)O)c4scc5n4c3c2N(C)C5)C1.Cl` (centres undefined) returned an ED50 in the experiment filed under Mus musculus [2] above 12 mg/kg. In addition, in the experiment on Klebsiella pneumoniae, the minimal inhibitory concentration (MIC) was found to be 0.05 µg/mL.

`CC1CN(c2c(F)cc3c(=O)c(C(=O)O)c4scc5n4c3c2N(C)C5)CCN1.Cl` (centres undefined) displayed a 50% effective dose (ED50) in the experiment listed under Mus musculus [1] above 2 mg/kg.

As for `CN1CCN(c2c(F)cc3c(=O)c(C(=O)O)c4scc5n4c3c2N(C)C5)CC1`, the ED50 in the experiment listed under Mus musculus [2] was found to be 3 mg/kg; in the experiment filed under Mus musculus [6], 1 mg/kg. The minimal inhibitory concentration (MIC) in the experiment with Staphylococcus aureus [3], in the experiment with Klebsiella pneumoniae and with Escherichia coli [9] was 0.05 µg/mL (≈ 0.124 µM) in each case.

Consider `CN1Cc2csc3c(C(=O)O)c(=O)c4cc(F)c(N5CCOCC5)c1c4n23`, for which, in the experiment filed under Mus musculus [2], the ED50 is above 12 mg/kg. In the experiment on Klebsiella pneumoniae, this compound registered a minimal inhibitory concentration (MIC) of 0.05 µg/mL (≈ 0.128 µM).

Regarding `CC1COc2c(N3CCN(C)CC3)c(F)cc3c(=O)c(C(=O)O)cn1c23` (centres undefined) [OFLOXACIN], the ED50 in the experiment listed under Mus musculus [2] came to 11 mg/kg; in the experiment filed under Mus musculus [1], 1 mg/kg.

A word on the MIC: it is the smallest concentration in the dilution series that meets the test's criterion for growth inhibition. Read a low MIC as inhibition by little substance. By ED50 is commonly meant the dose at which the effect has come halfway, by size or by number of responders.
